Calls of active or inactive are those of the source. The calls are words filed in the database; no cut-off is given here.

Data set [1] in a line: (§1) Inhibition of NF-kappaB in HUVECtert assessed as reduction in TNFalpha-induced VCAM-1 expression level pretreated for 30 mins followed by TNFalpha stimulation measured after 18 hrs by flow cytometry. Also on record: species or system Homo sapiens. The method in brief: (§2)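 FITC-antibody surface staining, flow cytometry; expression relative to TNFα-stimulated control. Parthenolide 10 μM as positive control; means ± SD, n = 3, one-way ANOVA/Dunnett versus vehicle.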

Data set [2] is filed under the species Homo sapiens. Described as §1. In outline:
as §2

A short description of data set [3]: (§3) Inhibition of NF-kappaB in HUVECtert assessed as reduction in TNFalpha-induced ICAM-1 expression level pretreated for 30 mins followed by TNFalpha stimulation measured after 18 hrs by flow cytometry. Also on record: species or system Homo sapiens. The method in brief:
as §2
(In general: In flow cytometry, cells or beads pass a laser one at a time.)

The species named for data set [4] is Homo sapiens. The description is as §3. The method in brief: as §2
Data set [5] is described as follows: (§4) Inhibition of NF-kappaB in HUVECtert assessed as reduction in TNFalpha-induced E-selectin expression level pretreated for 30 mins followed by TNFalpha stimulation measured after 5 hrs by flow cytometry. On the set-up: species or system Homo sapiens. In outline:
as §2

The species entered for data set [6] is Homo sapiens. Described as §4. In outline:
as §2

Data set [7] is described as follows: Effect on basal E-selectin expression level in HUVECtert at 0.5 to 10 uM incubated for 30 mins by flow cytometry. In kind it is ADME. Conditions: human, 0.5 h. The method in brief:
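Unstimulated HUVECtert treated with 0.5−10 μM test agent without TNFα; surface VCAM-1, ICAM-1 or E-selectin stained with FITC-labelled antibodies and read by flow cytometry.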

For data set [8], the species on record is Homo sapiens. Kind of data set: Cytotoxicity against HUVECtert assessed as reduction in cell viability after 18 hrs by resazurin dye based fluorescence assay. In kind it is functional. In outline: (§5)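 HUVECtert (passage ≤15) seeded on gelatin-coated wells, grown 48 h, then exposed to test agent or 0.1% DMSO vehicle, with or without TNFα; digitonin 100 μg/mL as positive control. After 18 h, supernatant removed, cells washed, then 2 h with 10 μg/mL resazurin in PBS; metabolic conversion read relative to vehicle.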
(Alamar Blue is a resazurin reagent that responds to reducing activity.)

The species named for data set [9] is Homo sapiens. Briefly: Cytotoxicity against TNFalpha-stimulated HUVECtert assessed as reduction in cell viability incubated for 30 mins followed by TNFalpha stimulation measured after 17.5 hrs by resazurin dye based fluorescence assay. In kind it is functional. The method in brief:
as §5

In data set [10] the target is T1, NF-kappa-B inhibitor alpha (Homo sapiens) (UniProt P25963).
T1 sequence (whole entry): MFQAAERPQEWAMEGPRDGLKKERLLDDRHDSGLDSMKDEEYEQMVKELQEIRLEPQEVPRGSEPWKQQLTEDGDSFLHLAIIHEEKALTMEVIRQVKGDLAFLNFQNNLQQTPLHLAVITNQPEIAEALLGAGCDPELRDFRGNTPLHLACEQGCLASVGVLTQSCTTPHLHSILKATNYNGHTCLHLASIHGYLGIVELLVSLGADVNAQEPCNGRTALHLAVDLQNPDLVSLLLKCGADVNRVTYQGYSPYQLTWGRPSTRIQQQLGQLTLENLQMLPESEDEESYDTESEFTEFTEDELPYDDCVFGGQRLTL
Briefly: Inhibition of IkappaBalpha phosphorylation level in TNFalpha-stimulated HUVECtert at 2 uM pretreated for 30 mins followed by TNFalpha stimulation measured after 5 to 15 mins by Western blot analysis. In outline:
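HUVECtert on gelatin-coated dishes pretreated with 2 μM agent or 0.1% DMSO, then TNFα 10 ng/mL; p-IKKα/β, p-IκBα and total IκBα immunoblotted at 5 or 15 min post-stimulation, actin loading control; means ± SD, n = 3, one-way ANOVA/Dunnett.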
A general note: In western blotting, separated proteins are transferred to a membrane and probed.

The target of data set [11] is Transcription factor p65 (Homo sapiens) (UniProt Q04206). Briefly: Inhibition of NF-kappaB p65 binding to DNA consensus in TNFalpha-stimulated HUVECtert at 2 uM pretreated for 30 mins followed by TNFalpha stimulation measured after 1 hr […].
For data set [12], the species on record is Homo sapiens. Briefly: Inhibition of NF-kappaB in HUVECtert assessed as reduction in TNFalpha-induced VCAM-1 mRNA expression level at 5 uM pretreated for 30 mins followed by TNFalpha stimulation measured after 4 hrs by qRT-PCR analysis.
The species entered for data set [13] is Homo sapiens. Briefly: Inhibition of NF-kappaB in HUVECtert assessed as reduction in TNFalpha-induced VCAM-1 mRNA expression level at 0.5 uM pretreated for 30 mins followed by TNFalpha stimulation measured after 4 hrs by qRT-PCR analysis.
The species named for data set [14] is Homo sapiens. Briefly: Inhibition of NF-kappaB in HUVECtert assessed as reduction in TNFalpha-induced E-selectin mRNA expression level at 0.5 to 5 uM pretreated for 30 mins followed by TNFalpha stimulation measured after 2 hrs by qRT-PCR analysis.
The species entered for data set [15] is Homo sapiens. Briefly: Reduction in cyclin D1 level in HUVECtert at 2 uM by Western blot analysis. Conditions: TDE = time-dependent effect. The data set is classed as functional. The method in brief:
(§6)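 HUVECtert treated with 1 μM cycloheximide, 2 μM agent, vehicle, or left untreated for a time course; cyclin D1 or survivin by Western blot, actin loading control; means ± SD of three blots, one-way ANOVA/Dunnett versus untreated.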

For data set [16], the species on record is Homo sapiens. Briefly: Reduction in survivin level in HUVECtert at 2 uM measured up to 480 mins by Western blot analysis. In kind it is functional. In outline: as §6
For data set [17], the species on record is Homo sapiens. Briefly: Reduction in p53 level in HUVECtert at 2 uM after 8 hrs by Western blot analysis. The data set is classed as functional.
For data set [18], the species on record is Homo sapiens. Briefly: Reduction in cyclin A level in HUVECtert at 2 uM after 8 hrs by Western blot analysis. The data set is classed as functional.
Data set [19] is filed under the species Homo sapiens. Kind of data set: Inhibition of NF-kappaB in HUVECtert assessed as reduction in cyclin D1 mRNA expression level at 2 uM measured up to 240 mins by qRT-PCR analysis. In outline: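 HUVECtert incubated without TNFα with 2 μM agent, 1 μM cycloheximide or 0.1% DMSO for 0.5−4 h; cyclin D1 mRNA by qRT-PCR, 2−ΔΔCt analysis.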
For data set [20], the species on record is Homo sapiens. Kind of data set: Inhibition of de novo protein synthesis in HUVECtert at 2 to 5 uM after 30 mins by Click-iT OPP/Alexa fluor 488 picolyl azide reagent based confocal fluorescence microscopy. The data set is classed as functional. In outline: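 Cells on gelatin coverslips (24 h) exposed 30 min to agent (2 or 5 μM; cycloheximide 1, 3.5, 35 μM) or 0.1% DMSO, then 20 μM OPP for 30 min; formaldehyde fixation, Triton permeabilisation, Alexa 488 picolyl azide click reaction 30 min, nuclear counterstain; confocal imaging at 10×, constant gain and exposure.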

Chain of Transcription factor p65 (Homo sapiens) (Q04206 whole entry): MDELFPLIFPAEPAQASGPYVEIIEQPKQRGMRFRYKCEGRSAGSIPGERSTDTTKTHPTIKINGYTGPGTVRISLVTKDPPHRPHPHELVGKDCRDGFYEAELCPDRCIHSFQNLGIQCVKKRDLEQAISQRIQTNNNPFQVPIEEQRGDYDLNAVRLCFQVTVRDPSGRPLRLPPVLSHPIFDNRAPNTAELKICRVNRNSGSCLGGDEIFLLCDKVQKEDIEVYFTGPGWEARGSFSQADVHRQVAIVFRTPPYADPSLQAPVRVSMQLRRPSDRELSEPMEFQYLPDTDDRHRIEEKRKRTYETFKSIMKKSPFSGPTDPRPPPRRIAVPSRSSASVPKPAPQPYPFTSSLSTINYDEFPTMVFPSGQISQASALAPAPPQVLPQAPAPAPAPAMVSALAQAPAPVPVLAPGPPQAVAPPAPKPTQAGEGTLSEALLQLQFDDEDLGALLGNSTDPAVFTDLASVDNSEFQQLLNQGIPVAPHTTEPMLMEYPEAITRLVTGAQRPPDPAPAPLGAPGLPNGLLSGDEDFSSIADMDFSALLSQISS

`CC1=CC(=O)[C@@H](O)[C@@]2(C)[C@H]1CC(=O)[C@@]1(C)[C@H]3C(=O)O[C@H]([C@@H]3C)[C@H](O)[C@@H]12` [EURYCOMALACTONE]: the IC50 (as a rule, the concentration needed to halve the response being measured) stood at 540 nM in [1], 580 nM in [3] and 560 nM in [5]. Further, the inhibition result in the data set filed under Homo sapiens [2], in the data set listed under Homo sapiens [4] and in the data set filed under Homo sapiens [6] was “Dose-dependent effect” each time. Moreover, the Activity entry is “Non-Toxic” in data set [7] and “Tde” in the data set listed under Homo sapiens [15]. Besides, the outcome in the data set listed under Homo sapiens [8], in the data set listed under Homo sapiens [9], in the data set listed under Homo sapiens [16], in the data set listed under Homo sapiens [17] and in the data set filed under Homo sapiens [18] was inactive. For the same compound, the inhibition result (in data set [10]; in [11]; in the data set listed under Homo sapiens [13]; in the data set listed under Homo sapiens [14]; in the data set listed under Homo sapiens [19]) was “inactive” in each case. The inhibition entry in the data set filed under Homo sapiens [12] and in the data set listed under Homo sapiens [20] was “Active” each time.

(Values after ChEMBL document CHEMBL4138188, “Eurycomalactone Inhibits Expression of Endothelial Adhesion Molecules at a Post-Transcriptional Level” (J Nat Prod, 2017).)
